From ChEMBL document CHEMBL1131190, “Synthesis of 7-benzylamino-6-chloro-2-piperazino-4-pyrrolidinopteridine and novel derivatives free of positional isomers. Potent inhibitors of cAMP-specific phosphodiesterase and of malignant tumor cell growth” (J Med Chem, 1998)

Columns and labels:
Phosphodiesterase 4 = Phosphodiesterase 4 (Homo sapiens, UniProt P27815+Q08499+Q07343+Q08493); test: Inhibition of cAMP hydrolysis by inhibiting phosphodiesterases (PDE4), isolated from tumor tissue of human large cell lung tumor xenograft LXFL-529, grown in nude mice.; format: protein assay
[1] = Growth inhibition of LXFL529L cells by sulforhodamine B assay, incubation time 3 days and IC50 was calculated survival of treated cells over control cells X 100[T/C%]; format: functional; details: Homo sapiens, LXFL 529L, 72 h
How it was run: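 LXFL529L cells grown in RPMI 1640 with extra glutamine (300 mg/L), 1% penicillin/streptomycin and 10% newborn calf serum at 37 °C, 5% CO₂, mycoplasma-free. Seeded, grown 24 h, then exposed continuously to drug for 3 d. Sulforhodamine B read-out expressed as % T/C of controls. IC50 from mean ± SEM of two separate assays, each in quadruplicate.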

IC50 (Phosphodiesterase 4)	SMILES	IC50 [1]
0.65 µM	CN(C)c1nc2c(N3CCCC3)nc(Cl)nc2nc1NCc1ccccc1	> 20 µM
3.7 µM	NCCNc1nc(N2CCCC2)c2nc(Cl)c(NCc3ccccc3)nc2n1	3.2 µM
4.2 µM	O=C1CN(c2nc(N3CCCC3)c3nc(Cl)c(NCc4ccccc4)nc3n2)CCN1	9.5 µM
0.016 µM	Clc1nc2c(N3CCCC3)nc(N3CCNCC3)nc2nc1NCc1ccccc1	2.3 µM
0.046 µM	CN(C)c1nc2nc(N3CCNCC3)nc(N3CCCC3)c2nc1Cl	5.8 µM
0.059 µM	Clc1nc2c(N3CCCC3)nc(N3CCNCC3)nc2nc1N1CCCC1	3.1 µM
2.5 µM	Clc1nc2c(N3CCCC3)nc(N3CCOCC3)nc2nc1NCc1ccccc1	> 20 µM

Continued, compound first:

SMILES	IC50 (Phosphodiesterase 4)	IC50 [1]
OCCNc1nc(N2CCCC2)c2nc(Cl)c(NCc3ccccc3)nc2n1	2.8 µM	15.2 µM
CN1CCN(c2nc(N3CCCC3)c3nc(Cl)c(NCc4ccccc4)nc3n2)CC1	3.1 µM	6.5 µM
CN(C)c1nc(N2CCCC2)c2nc(Cl)c(NCc3ccccc3)nc2n1	1.8 µM	11.8 µM
Clc1nc2c(NCc3ccccc3)nc(N3CCNCC3)nc2nc1N1CCCC1	0.083 µM	4 µM
c1ccc(CNc2cnc3c(N4CCCC4)nc(N4CCNCC4)nc3n2)cc1	0.36 µM	7.3 µM
CN(C)c1nc(N2CCNCC2)nc2nc(NCc3ccccc3)c(Cl)nc12	0.3 µM	5.9 µM
CN(C)c1nc2nc(N3CCNCC3)nc(N(C)C)c2nc1Cl	1.2 µM	> 20 µM
CC(=O)N1CCN(c2nc(N3CCCC3)c3nc(Cl)c(NCc4ccccc4)nc3n2)CC1	5.9 µM	13 µM
